Converted amounts (≈) assume the structure as drawn.
Columns and labels:
Candida parapsilosis [1] = experiment: Antifungal activity against Candida parapsilosis after 48 hrs by M27-A3 CLSI method; assay type: functional; conditions: Lodderomyces parapsilosis
Procedure, shortened: (§1)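 Broth microdilution in RPMI 1640, two-fold serial dilutions, final test range 0.125–64 µg mL-1 (fluconazole reference 0.0078–128 µg mL-1). Inoculum 1.0×10^3–1.5×10^3 cells mL-1 from yeasts grown 24 h at 35 °C on Sabouraud dextrose agar. Incubation 35 °C, read at 48 h. MIC = lowest concentration giving >50% turbidity decrease versus growth control. Run three times in triplicate. C. parapsilosis ATCC22019 served as QC.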

Candida tropicalis [2] = experiment: Antifungal activity against Candida tropicalis DSM 11953 after 48 hrs by M27-A3 CLSI method; assay type: functional; conditions: DSM 11953, 48 h; procedure, shortened: as §1
Candida albicans [3] = experiment: Antifungal activity against Candida albicans ATCC 10231 after 48 hrs by M27-A3 CLSI method; assay type: functional; conditions: ATCC 10231, 48 h; procedure, shortened: as §1
Pichia kudriavzevii [4] = experiment: Ratio MIC for fluconazole to compound for Candida krusei after 48 hrs by M27-A3 CLSI method; assay type: functional
Candida albicans [5] = experiment: Antifungal activity against Candida albicans ATCC 76615 after 48 hrs by M27-A3 CLSI method; assay type: functional; conditions: ATCC 76615, 48 h; procedure, shortened: as §1
Candida albicans [6] = experiment: Antifungal activity against Candida albicans ATCC 24433 after 48 hrs by M27-A3 CLSI method; assay type: functional; procedure, shortened: as §1
Nakaseomyces glabratus [7] = experiment: Antifungal activity against Candida glabrata after 48 hrs by M27-A3 CLSI method; assay type: functional; procedure, shortened: as §1
Candida albicans [8] = experiment: Antifungal activity against Candida albicans ATCC 3153 after 48 hrs by M27-A3 CLSI method; assay type: functional; conditions: ATCC 3153, 48 h; procedure, shortened: as §1
[9] = Selectivity index, ratio of CC50 for human U937 cells to MIC for Candida Sp.; assay type: functional, U-937
Procedure, shortened: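 SI = CC50 from the 48 h U937 MTT assay divided by the mean MIC across all Candida species. That MIC comes from CLSI M27-A3 broth microdilution in RPMI 1640, 35 °C, read at 48 h.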

Pichia kudriavzevii [10] = experiment: Antifungal activity against Candida krusei PMC 0613 after 48 hrs by M27-A3 CLSI method; assay type: functional; procedure, shortened: as §1
Candida albicans [11] = experiment: Antifungal activity against Candida albicans after 48 hrs by M27-A3 CLSI method; assay type: functional; procedure, shortened: as §1
Pichia kudriavzevii [12] = experiment: Antifungal activity against Candida krusei after 48 hrs by M27-A3 CLSI method; assay type: functional; procedure, shortened: as §1
Candida parapsilosis [13] = experiment: Antifungal activity against Candida parapsilosis DSM 11224 after 48 hrs by M27-A3 CLSI method; assay type: functional; procedure, shortened: as §1
Candida tropicalis [14] = experiment: Antifungal activity against Candida tropicalis DSM11953 after 48 hrs by M27-A3 CLSI method
[15] = Cytotoxicity against human U937 cells after 48 hrs by MTT assay; assay type: cell-based, U-937
Procedure, shortened: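 U937 human monocytic cells, 2×10^4 per well, in phenol-red-free RPMI 1640 with 10% FBS, L-glutamine, penicillin and streptomycin. Exposed 48 h at 37 °C, 5% CO2, to compounds dissolved in DMSO at final 8–128 µg mL-1, at least five concentrations, each in three replicates. MTT added for 3–4 h, crystals dissolved, OD read at 570 nm. CC50 taken against DMSO-only control. Means ± SD from three independent experiments.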

Pichia kudriavzevii [16] = experiment: Antifungal activity against Candida krusei DSM 6128 after 48 hrs by M27-A3 CLSI method; assay type: functional; conditions: DSM 6128, 48 h; procedure, shortened: as §1
Candida tropicalis [17] = experiment: Antifungal activity against Candida tropicalis after 48 hrs by M27-A3 CLSI method; assay type: functional; procedure, shortened: as §1
Candida parapsilosis [18] = experiment: Antifungal activity against Candida parapsilosis ATCC 22019 after 48 hrs by M27-A3 CLSI method; assay type: functional; conditions: Lodderomyces parapsilosis, ATCC 22019, 48 h; procedure, shortened: as §1
Candida = experiment: Antifungal activity against Candida sp. after 48 hrs by M27-A3 CLSI method; assay type: functional; procedure, shortened: as §1
Nakaseomyces glabratus [19] = experiment: Antifungal activity against Candida glabrata PMC 0805 after 48 hrs by M27-A3 CLSI method; assay type: functional; conditions: PMC 0805, 48 h; procedure, shortened: as §1
Candida tropicalis [20] = experiment: Antifungal activity against Candida tropicalis PMC 0910 after 48 hrs by M27-A3 CLSI method; assay type: functional; conditions: PMC 0910, 48 h; procedure, shortened: as §1
[21] = Candida albicans, ATCC 24433, 48 h, read-out: MIC
[22] = Pichia kudriavzevii, PMC 0613, 48 h, read-out: MIC
[23] = Lodderomyces parapsilosis, DSM 11224, 48 h, read-out: MIC

| Compound | MIC (Candida parapsilosis [1]) [µg/mL] | MIC (Candida tropicalis [2]) [µg/mL] | MIC (Candida albicans [3]) [µg/mL] | Ratio (Pichia kudriavzevii [4]) | MIC (Candida albicans [5]) [µg/mL] | MIC (Candida albicans [6]) [µg/mL] | MIC (Nakaseomyces glabratus [7]) [µg/mL] | MIC (Candida albicans [8]) [µg/mL] | Selectivity Index [9] | MIC (Candida albicans [11]) [µg/mL] | MIC50 (Candida albicans [11]) [µg/mL] | MIC90 (Candida albicans [11]) [µg/mL] | MIC (Pichia kudriavzevii [12]) [µg/mL] | MIC (Pichia kudriavzevii [16]) [µg/mL] | MIC (Candida tropicalis [17]) [µg/mL] | MIC (Candida parapsilosis [18]) [µg/mL] | MIC (Candida) [µg/mL] | MIC50 (Candida) [µg/mL] | MIC90 (Candida) [µg/mL] | MIC (Nakaseomyces glabratus [19]) [µg/mL] | also measured |
| --- | --- | --- | --- | --- | --- | --- | --- | --- | --- | --- | --- | --- | --- | --- | --- | --- | --- | --- | --- | --- | --- |
| O=C(OC(Cn1ccnc1)c1ccc(F)cc1)c1ccc(-c2ccccc2)cc1 (racemic) | 1.3 (≈ 3.36 µM) | 1 (≈ 2.59 µM) | 8 (≈ 20.7 µM) | 11 | 4 (≈ 10.4 µM) | 1.5 (≈ 3.88 µM) | 1 (≈ 2.59 µM) | 0.25 (≈ 0.647 µM) | 12 | 4.4 (≈ 11.4 µM) | 4 (≈ 10.4 µM) | 8 (≈ 20.7 µM) | 2.25 (≈ 5.82 µM) | 4 (≈ 10.4 µM) | 4.08 (≈ 10.6 µM) | 2 (≈ 5.18 µM) | 2.5 (≈ 6.47 µM) | 1 (≈ 2.59 µM) | 8 (≈ 20.7 µM) | 1 (≈ 2.59 µM) | MIC (Pichia kudriavzevii [10]): 0.83 µg/mL (≈ 2.15 µM); MIC (Candida parapsilosis [13]): 0.42 µg/mL (≈ 1.09 µM); MIC (Candida tropicalis [14]): 2.17 µg/mL (≈ 5.62 µM); CC50 at 48 h [15]: 41.5 µg/mL (≈ 107 µM) |
| O=C(OC(Cn1ccnc1)c1ccc(F)cc1)c1ccc(-c2ccccc2)cc1 (single isomer, unassigned; (+)) | – | – | – | – | – | 64 (≈ 166 µM) | – | – | – | – | – | – | – | – | – | – | – | – | – | – | MIC (Pichia kudriavzevii [10]): 64 µg/mL (≈ 166 µM); MIC (Candida parapsilosis [13]): 35.55 µg/mL (≈ 92 µM); MIC (Candida tropicalis [14]): 32 µg/mL (≈ 82.8 µM) |
| O=C(OC(Cn1ccnc1)c1ccccc1)c1ccc(-c2ccccc2)cc1 (racemic) | 0.7 (≈ 1.9 µM) | 0.25 (≈ 0.679 µM) | 1 (≈ 2.71 µM) | 5 | 4 (≈ 10.9 µM) | 0.37 (≈ 1 µM) | 4 (≈ 10.9 µM) | 0.25 (≈ 0.679 µM) | >44.1 | 3.7 (≈ 10 µM) | 1 (≈ 2.71 µM) | 8 (≈ 21.7 µM) | 4.7 (≈ 12.8 µM) | 2 (≈ 5.43 µM) | 0.5 (≈ 1.36 µM) | 2 (≈ 5.43 µM) | 2.1 (≈ 5.7 µM) | 0.5 (≈ 1.36 µM) | 4 (≈ 10.9 µM) | 4 (≈ 10.9 µM) | MIC (Pichia kudriavzevii [10]): 0.67 µg/mL (≈ 1.82 µM); MIC (Candida parapsilosis [13]): 0.33 µg/mL (≈ 0.896 µM); MIC (Candida tropicalis [14]): 0.58 µg/mL (≈ 1.57 µM); CC50 at 48 h [15]: > 128 µg/mL |
| OC(Cn1cncn1)(Cn1cncn1)c1ccc(F)cc1F [FLUCONAZOLE] | 1.6 (≈ 5.22 µM) | 1 (≈ 3.27 µM) | 2 (≈ 6.53 µM) | – | 0.25 (≈ 0.816 µM) | – | 0.87 (≈ 2.84 µM) | 16 (≈ 52.2 µM) | – | 4.9 (≈ 16 µM) | 1 (≈ 3.27 µM) | 16 (≈ 52.2 µM) | 26 (≈ 84.9 µM) | 16 (≈ 52.2 µM) | 3.25 (≈ 10.6 µM) | 2 (≈ 6.53 µM) | 7.9 (≈ 25.8 µM) | 2 (≈ 6.53 µM) | 16 (≈ 52.2 µM) | 0.5 (≈ 1.63 µM) | MIC (Candida tropicalis [20]): 2.5 µg/mL (≈ 8.16 µM); MIC (Candida albicans [6]; [21]): 1 µg/mL (≈ 3.27 µM); MIC (Pichia kudriavzevii [10]; [22]): 12 µg/mL (≈ 39.2 µM); MIC (Candida parapsilosis [13]; [23]): 1 µg/mL (≈ 3.27 µM) |
| O=C(OC(Cn1ccnc1)c1ccc(Cl)cc1)c1ccc(-c2ccccc2)cc1 (racemic) | 1.05 (≈ 2.61 µM) | 0.125 (≈ 0.31 µM) | 1 (≈ 2.48 µM) | 7 | 4 (≈ 9.93 µM) | – | 1 (≈ 2.48 µM) | 0.125 (≈ 0.31 µM) | 49.1 | 1.7 (≈ 4.22 µM) | 1 (≈ 2.48 µM) | 4 (≈ 9.93 µM) | 3.7 (≈ 9.18 µM) | 4 (≈ 9.93 µM) | 0.89 (≈ 2.21 µM) | 1 (≈ 2.48 µM) | 1.9 (≈ 4.72 µM) | 1 (≈ 2.48 µM) | 4 (≈ 9.93 µM) | 1 (≈ 2.48 µM) | MIC (Candida tropicalis [20]): 1 µg/mL (≈ 2.48 µM); MIC (Candida albicans [6]; [21]): 0.25 µg/mL (≈ 0.621 µM); MIC (Pichia kudriavzevii [10]; [22]): 1 µg/mL (≈ 2.48 µM); MIC (Candida parapsilosis [13]; [23]): 0.25 µg/mL (≈ 0.621 µM); CC50 at 48 h [15]: 88.3 µg/mL (≈ 219 µM) |
